Experimental data taken from ChEMBL document CHEMBL1687698, “Discovery of INCB9471, a Potent, Selective, and Orally Bioavailable CCR5 Antagonist with Potent Anti-HIV-1 Activity” (ACS Med Chem Lett, 2010).
Each block holds one compound with its values, some of them ahead of it. Activity calls are given as the source filed them. No cut-off for these calls is given here.

Assays:
[1] = biological target: T1, C-C chemokine receptor type 5 (Homo sapiens, UniProt P51681); assay: Displacement of [125I]MIP-1beta from CCR5 in IL-10-stimulated human monocytes; assay type: cell-based
[2] = system: Human immunodeficiency virus 1; assay: Antiviral activity against HIV-1 ADA infected in PHA-stimulated human PBMC cells assessed as viral p24 core protein level after 7 days by ELISA; assay type: functional, organism-based; conditions: Human immunodeficiency virus 1, ADA, 168 h
In short: (§1)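 Human PBMC activated with PHA, then infected with HIV-1 (ADA or BaL strain). Infectivity was read as viral p24 core protein in the culture supernatants.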

[3] = system: Human immunodeficiency virus 1; assay: Antiviral activity against HIV-1 BaL infected in PHA-stimulated human PBMC cells assessed as viral p24 core protein level after 7 days by ELISA; assay type: functional, organism-based; conditions: Human immunodeficiency virus 1, BaL, 168 h; in short: as §1
[4] = Permeability across basolateral to apical side in human Caco2 cells; assay type: ADME, cell-based; conditions: Caco-2, read-out: permeability
[5] = system: Human immunodeficiency virus 1; assay: Antiviral activity against HIV-1 X4 infected in PBMC cells; assay type: functional, organism-based
[6] = Systemic clearance in dog at 1 mg/kg, iv; assay type: ADME, organism-based, Canis lupus familiaris; parameters: dose 1 mg/kg, route intravenous; conditions: in vivo
[7] = biological target: T1, C-C chemokine receptor type 5; assay: Activation of CCR5 in human PBMC cells; assay type: cell-based
[8] = biological target: T1, C-C chemokine receptor type 5; assay: Antagonist activity at CCR5 assessed as inhibition of receptor internalization; assay type: functional
[9] = system: Canis familiaris; assay: Volume of distribution in dog at 1 mg/kg, iv; assay type: ADME, organism-based, Canis lupus familiaris; parameters: dose 1 mg/kg, route intravenous; conditions: in vivo
[10] = biological target: Cytochrome P450 3A4 (Homo sapiens, UniProt P08684); assay: Inhibition of CYP3A4; assay type: ADME
[11] = Half life in rat at 20 mg/kg, po; assay type: ADME, organism-based; parameters: dose 20 mg/kg, route oral; conditions: in vivo
[12] = biological target: Cytochrome P450 2D6 (Homo sapiens, UniProt P10635); assay: Inhibition of CYP2D6; assay type: ADME
[13] = system: Rattus norvegicus; assay: Volume of distribution in rat at 1 mg/kg, iv; assay type: ADME, organism-based; parameters: dose 1 mg/kg, route intravenous; conditions: in vivo
[14] = biological target: T1, C-C chemokine receptor type 5; assay: Antagonist activity at CCR5 assessed as inhibition of ERK phosphorylation; assay type: functional
[15] = biological target: T2, Cytochrome P450 1A2 (Homo sapiens, UniProt P05177); assay: Inhibition of CYP1A2; assay type: ADME
T2 sequence (P05177 whole entry): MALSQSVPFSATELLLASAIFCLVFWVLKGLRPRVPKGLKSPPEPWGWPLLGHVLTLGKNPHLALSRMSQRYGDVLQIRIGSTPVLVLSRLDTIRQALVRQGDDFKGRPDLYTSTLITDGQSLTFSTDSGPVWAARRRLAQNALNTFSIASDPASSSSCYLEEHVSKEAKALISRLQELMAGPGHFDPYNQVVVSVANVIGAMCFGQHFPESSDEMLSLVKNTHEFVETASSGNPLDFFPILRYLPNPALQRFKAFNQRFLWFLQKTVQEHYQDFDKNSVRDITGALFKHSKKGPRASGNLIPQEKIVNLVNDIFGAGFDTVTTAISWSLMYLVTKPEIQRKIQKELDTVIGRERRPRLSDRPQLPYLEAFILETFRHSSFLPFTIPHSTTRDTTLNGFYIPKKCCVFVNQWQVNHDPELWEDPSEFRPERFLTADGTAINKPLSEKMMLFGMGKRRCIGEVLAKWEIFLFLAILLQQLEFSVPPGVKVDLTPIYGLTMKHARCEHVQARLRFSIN

[16] = AUC in dog at 1 mg/kg, iv; assay type: ADME, organism-based, Canis lupus familiaris; parameters: dose 1 mg/kg, route intravenous; conditions: plasma
[17] = biological target: Voltage-gated inwardly rectifying potassium channel KCNH2 (Homo sapiens, UniProt Q12809); assay: Inhibition of human hERG
In short: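 hERG potassium current was measured by patch clamp, and IC50 was derived from current inhibition.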

[18] = biological target: T1, C-C chemokine receptor type 5; assay: Antagonist activity at CCR5 assessed as inhibition of intracellular calcium mobilization; assay type: functional, cell-based
[19] = system: Human immunodeficiency virus 1; assay: Antiviral activity against HIV-1 R5 clade J infected in human PBMC cells; assay type: functional; conditions: Human immunodeficiency virus 1, R5 clade J
[20] = biological target: Cytochrome P450 2C9 (Homo sapiens, UniProt P11712); assay: Inhibition of CYP2C9; assay type: ADME
[21] = system: Human immunodeficiency virus 1; assay: Antiviral activity against HIV-1 R5 clade D infected in human PBMC cells; assay type: functional; conditions: Human immunodeficiency virus 1, R5 clade D
[22] = system: Human immunodeficiency virus 1; assay: Antiviral activity against HIV-1 R5 clade A infected in human PBMC cells; assay type: functional; conditions: Human immunodeficiency virus 1, R5 clade A
[23] = Half life in rat at 1 mg/kg, iv; assay type: ADME, organism-based; parameters: dose 1 mg/kg, route intravenous; conditions: in vivo
[24] = AUC in rat at 20 mg/kg, po; assay type: ADME, organism-based; parameters: dose 20 mg/kg, route oral; conditions: plasma
[25] = Oral bioavailability in dog at 20 mg/kg; assay type: ADME, organism-based, Canis lupus familiaris; conditions: in vivo
[26] = Protein binding in human serum assessed as fraction unbound; assay type: ADME, cell-free
[27] = system: Human immunodeficiency virus 1; assay: Antiviral activity against HIV-1 R5 clade E infected in human PBMC cells; assay type: functional; conditions: Human immunodeficiency virus 1, R5 clade E
[28] = system: Human immunodeficiency virus 1; assay: Antiviral activity against HIV-1 R5 clade F infected in human PBMC cells; assay type: functional; conditions: Human immunodeficiency virus 1, R5 clade F
[29] = Half life in human in repeated dosing regimen; assay type: ADME, organism-based; conditions: in vivo
[30] = Cmax in rat at 20 mg/kg, po; assay type: ADME, organism-based; parameters: dose 20 mg/kg, route oral; conditions: in vivo
[31] = Half life in dog at 20 mg/kg, po; assay type: ADME, organism-based, Canis lupus familiaris; parameters: dose 20 mg/kg, route oral; conditions: in vivo
[32] = Cmax in dog at 20 mg/kg, po; assay type: ADME, organism-based, Canis lupus familiaris; parameters: dose 20 mg/kg, route oral; conditions: in vivo
[33] = Plasma concentration in rat at 20 mg/kg, po after 24 hrs; assay type: ADME, organism-based; parameters: dose 20 mg/kg, route oral
[34] = Tmax in dog at 20 mg/kg, po; assay type: ADME, organism-based, Canis lupus familiaris; parameters: dose 20 mg/kg, route oral; conditions: in vivo
[35] = Induction of Cytochrome P450 up to 30 uM; assay type: ADME
[36] = Oral bioavailability in rat at 20 mg/kg; assay type: ADME, organism-based; conditions: in vivo
[37] = biological target: Cytochrome P450 2C19 (Homo sapiens, UniProt P33261); assay: Inhibition of CYP2C19; assay type: ADME
[38] = AUC in dog at 20 mg/kg, po; assay type: ADME, organism-based, Canis lupus familiaris; parameters: dose 20 mg/kg, route oral; conditions: plasma
[39] = Systemic clearance in rat at 1 mg/kg, iv; assay type: ADME, organism-based; parameters: dose 1 mg/kg, route intravenous; conditions: in vivo
[40] = system: Human immunodeficiency virus 1; assay: Antiviral activity against HIV-1 R5 clade B infected in human PBMC cells; assay type: functional; conditions: Human immunodeficiency virus 1, R5 clade B
[41] = Tmax in rat at 20 mg/kg, po; assay type: ADME, organism-based; parameters: dose 20 mg/kg, route oral; conditions: in vivo
[42] = AUC in rat at 1 mg/kg, iv; assay type: ADME, organism-based; parameters: dose 1 mg/kg, route intravenous; conditions: plasma
[43] = system: Human immunodeficiency virus 1; assay: Antiviral activity against HIV-1 R5 clade C infected in human PBMC cells; assay type: functional; conditions: Human immunodeficiency virus 1, R5 clade C
[44] = system: Human immunodeficiency virus 1; assay: Antiviral activity against HIV-1 R5 clade G infected in human PBMC cells; assay type: functional; conditions: Human immunodeficiency virus 1, R5 clade G
[45] = Half life in dog at 1 mg/kg, iv; assay type: ADME, organism-based, Canis lupus familiaris; parameters: dose 1 mg/kg, route intravenous; conditions: in vivo

T1 sequence (P51681 whole entry): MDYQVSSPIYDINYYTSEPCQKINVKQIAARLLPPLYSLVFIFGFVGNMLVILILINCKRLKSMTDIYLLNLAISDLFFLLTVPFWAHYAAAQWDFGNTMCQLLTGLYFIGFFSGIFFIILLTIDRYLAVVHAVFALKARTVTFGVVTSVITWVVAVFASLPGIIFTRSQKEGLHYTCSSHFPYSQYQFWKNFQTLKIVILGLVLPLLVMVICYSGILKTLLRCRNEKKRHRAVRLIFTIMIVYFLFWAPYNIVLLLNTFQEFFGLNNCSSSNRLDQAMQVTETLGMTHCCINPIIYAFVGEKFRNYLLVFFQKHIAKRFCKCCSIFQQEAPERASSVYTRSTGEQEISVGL
Chain of Cytochrome P450 2C9 (P11712 whole entry): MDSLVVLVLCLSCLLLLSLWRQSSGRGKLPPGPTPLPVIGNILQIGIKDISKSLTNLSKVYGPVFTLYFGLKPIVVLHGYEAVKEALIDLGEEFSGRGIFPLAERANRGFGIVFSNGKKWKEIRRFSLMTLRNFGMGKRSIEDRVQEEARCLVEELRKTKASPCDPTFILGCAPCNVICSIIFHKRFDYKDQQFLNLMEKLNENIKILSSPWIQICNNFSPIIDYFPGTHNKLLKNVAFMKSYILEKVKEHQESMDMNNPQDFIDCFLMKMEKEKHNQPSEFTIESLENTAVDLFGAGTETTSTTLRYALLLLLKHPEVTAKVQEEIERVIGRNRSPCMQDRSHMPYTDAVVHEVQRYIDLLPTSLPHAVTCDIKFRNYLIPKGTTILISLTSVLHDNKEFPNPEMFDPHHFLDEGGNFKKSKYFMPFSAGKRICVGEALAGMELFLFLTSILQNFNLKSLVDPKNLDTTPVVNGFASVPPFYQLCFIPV
Chain of Cytochrome P450 2D6 (P10635 whole entry): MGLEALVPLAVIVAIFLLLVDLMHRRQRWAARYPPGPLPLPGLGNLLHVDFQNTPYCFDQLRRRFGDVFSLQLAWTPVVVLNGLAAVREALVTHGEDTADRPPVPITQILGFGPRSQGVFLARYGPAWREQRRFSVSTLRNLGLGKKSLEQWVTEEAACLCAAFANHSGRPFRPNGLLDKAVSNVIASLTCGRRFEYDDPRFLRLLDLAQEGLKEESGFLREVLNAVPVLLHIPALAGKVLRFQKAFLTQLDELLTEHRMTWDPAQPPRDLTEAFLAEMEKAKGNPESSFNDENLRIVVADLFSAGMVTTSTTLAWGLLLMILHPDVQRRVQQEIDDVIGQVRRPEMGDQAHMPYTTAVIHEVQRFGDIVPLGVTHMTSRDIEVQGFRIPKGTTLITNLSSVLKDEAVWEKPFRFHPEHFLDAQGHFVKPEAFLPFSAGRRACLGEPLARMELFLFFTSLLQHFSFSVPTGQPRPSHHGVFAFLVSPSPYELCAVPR
Chain of Voltage-gated inwardly rectifying potassium channel KCNH2 (Q12809 whole entry): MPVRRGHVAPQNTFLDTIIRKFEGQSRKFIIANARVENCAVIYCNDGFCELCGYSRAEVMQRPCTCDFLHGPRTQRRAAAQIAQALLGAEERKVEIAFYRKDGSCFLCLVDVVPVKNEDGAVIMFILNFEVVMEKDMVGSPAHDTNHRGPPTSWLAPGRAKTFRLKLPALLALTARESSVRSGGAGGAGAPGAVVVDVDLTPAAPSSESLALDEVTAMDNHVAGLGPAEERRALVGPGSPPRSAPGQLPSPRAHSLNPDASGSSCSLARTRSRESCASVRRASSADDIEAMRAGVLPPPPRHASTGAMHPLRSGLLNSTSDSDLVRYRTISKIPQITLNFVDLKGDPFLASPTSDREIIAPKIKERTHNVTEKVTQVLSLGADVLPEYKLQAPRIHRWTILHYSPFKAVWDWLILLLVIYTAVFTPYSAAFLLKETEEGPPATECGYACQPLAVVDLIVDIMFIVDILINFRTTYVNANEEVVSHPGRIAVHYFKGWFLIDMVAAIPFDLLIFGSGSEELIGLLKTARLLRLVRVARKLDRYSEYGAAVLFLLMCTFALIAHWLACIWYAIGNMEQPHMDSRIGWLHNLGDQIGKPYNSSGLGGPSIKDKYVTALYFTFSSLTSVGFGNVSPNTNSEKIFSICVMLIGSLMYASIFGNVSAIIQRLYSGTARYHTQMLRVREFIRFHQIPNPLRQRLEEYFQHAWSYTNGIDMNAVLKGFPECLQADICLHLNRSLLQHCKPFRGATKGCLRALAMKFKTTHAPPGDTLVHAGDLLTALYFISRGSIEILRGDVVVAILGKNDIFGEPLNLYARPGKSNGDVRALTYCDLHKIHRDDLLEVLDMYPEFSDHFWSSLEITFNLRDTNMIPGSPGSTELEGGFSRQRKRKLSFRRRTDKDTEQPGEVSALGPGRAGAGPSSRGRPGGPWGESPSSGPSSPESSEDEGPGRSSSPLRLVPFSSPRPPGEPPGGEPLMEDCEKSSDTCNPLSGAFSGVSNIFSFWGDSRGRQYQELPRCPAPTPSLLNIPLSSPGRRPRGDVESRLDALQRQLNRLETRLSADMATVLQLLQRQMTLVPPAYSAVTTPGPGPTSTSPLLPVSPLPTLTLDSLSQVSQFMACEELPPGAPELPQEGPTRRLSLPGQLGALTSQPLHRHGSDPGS
Chain of Cytochrome P450 2C19 (P33261 whole entry): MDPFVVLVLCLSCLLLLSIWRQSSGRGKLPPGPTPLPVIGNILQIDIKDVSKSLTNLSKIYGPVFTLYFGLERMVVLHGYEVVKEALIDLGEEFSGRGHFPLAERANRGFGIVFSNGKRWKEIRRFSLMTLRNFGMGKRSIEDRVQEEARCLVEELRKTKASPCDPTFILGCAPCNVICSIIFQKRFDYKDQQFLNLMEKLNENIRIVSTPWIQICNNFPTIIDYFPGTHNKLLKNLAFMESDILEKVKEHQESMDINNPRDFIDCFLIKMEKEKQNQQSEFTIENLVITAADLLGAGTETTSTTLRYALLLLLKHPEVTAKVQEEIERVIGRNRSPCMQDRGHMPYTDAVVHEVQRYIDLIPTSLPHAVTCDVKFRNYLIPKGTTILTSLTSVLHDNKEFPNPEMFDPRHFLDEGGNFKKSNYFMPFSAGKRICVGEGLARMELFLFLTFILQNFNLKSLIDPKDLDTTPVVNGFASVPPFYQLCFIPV
Chain of Cytochrome P450 3A4 (P08684 whole entry): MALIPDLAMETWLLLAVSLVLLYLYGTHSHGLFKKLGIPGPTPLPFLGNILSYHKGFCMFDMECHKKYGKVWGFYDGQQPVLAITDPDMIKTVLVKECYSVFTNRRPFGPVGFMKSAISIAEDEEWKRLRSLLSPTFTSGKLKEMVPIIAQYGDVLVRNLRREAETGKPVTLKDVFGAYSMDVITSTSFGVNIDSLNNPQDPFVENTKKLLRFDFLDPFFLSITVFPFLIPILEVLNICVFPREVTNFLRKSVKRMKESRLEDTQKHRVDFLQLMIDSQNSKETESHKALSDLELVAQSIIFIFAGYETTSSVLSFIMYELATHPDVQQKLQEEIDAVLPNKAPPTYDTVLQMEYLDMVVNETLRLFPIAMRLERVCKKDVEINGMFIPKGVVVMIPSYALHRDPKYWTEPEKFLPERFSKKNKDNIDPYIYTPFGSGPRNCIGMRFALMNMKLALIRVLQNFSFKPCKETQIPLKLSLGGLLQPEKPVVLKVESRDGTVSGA

Structure (SMILES): CO[C@H]1Cc2cc(C(F)(F)F)ccc2[C@@H]1N1CCN(C2(C)CCN(C(=O)c3c(C)ncnc3C)CC2)C[C@@H]1C
IC50 [1]: > 1000 nM

Structure (SMILES): Cc1ncnc(C)c1C(=O)N1CCC(C)(N2CCN([C@@H]3c4ccc(C(F)(F)F)cc4C[C@H]3O)[C@@H](C)C2)CC1
IC50 [1]: 211 nM

Structure (SMILES): Cc1ncnc(C)c1C(=O)N1CCC(C)(N2CCN([C@H]3c4ccc(C(F)(F)F)cc4C[C@@H]3O)[C@@H](C)C2)CC1
IC50 [1]: > 1000 nM

Structure (SMILES): Cc1ncnc(C)c1C(=O)N1CCC(C)(N2CCN(C3CCc4cc(Br)ccc43)[C@@H](C)C2)CC1 (mixture of isomers)
IC50 [1]: 190 nM

Structure (SMILES): Cc1ncnc(C)c1C(=O)N1CCC(C)(N2CCN(C3CCc4cc(C(F)(F)F)ccc43)[C@@H](C)C2)CC1 (single isomer, unassigned)
IC50 [1]: 5 nM | IC50 [3]: 19 nM

Structure (SMILES): Cc1ncnc(C)c1C(=O)N1CCC(C)(N2CCN(C3CCc4cc(Br)ccc43)[C@@H](C)C2)CC1 (single isomer, unassigned; diastereomer 1)
IC50 [1]: 3.9 nM | IC50 [3]: 334 nM

Structure (SMILES): CCO[C@@H]1Cc2cc(C(F)(F)F)ccc2[C@H]1N1CCN(C2(C)CCN(C(=O)c3c(C)ncnc3C)CC2)C[C@@H]1C [INCB-9471]
Papp B→A [4]: 16.5 ×10⁻⁶ cm/s | IC50 [2]: 0.36 nM | Activity [5]: inactive | clearance [6]: 3.33 mL/min/kg | Kd [7]: 3.1 nM | IC50 [8]: 1.5 nM | Vd [9]: 3.8 L/kg | IC50 [10]: > 25000 nM | half-life [11]: 12 h | IC50 [12]: > 25000 nM | Vd [13]: 4.1 L/kg | IC50 [14]: 3 nM | IC50 [15]: > 25000 nM | AUC [16]: 7.85 µM·h | IC50 [17]: 4500 nM | IC50 [18]: 16 nM | IC90 [19]: 9 nM | IC50 [20]: > 25000 nM | IC90 [21]: 9 nM | IC90 [22]: 9 nM | half-life [23]: 6 h | AUC [24]: 55.2 µM·h | bioavailability [25]: 95% | IC50 [1]: 6.5 nM | IC50 [3]: 0.16 nM | fraction unbound [26]: 0.16 | IC90 [27]: 9 nM | IC90 [28]: 9 nM | half-life [29]: 58 h | Cmax [30]: 4.07 µM | half-life [31]: 17 h | Cmax [32]: 14 µM | concentration at 24 h [33]: 1.09 µM | Tmax [34]: 0.5 h | Activity [35]: Not Active | bioavailability [36]: 100% | IC50 [37]: > 25000 nM | AUC [38]: 150 µM·h | clearance [39]: 10.3 mL/min/kg | IC90 [40]: 9 nM | Tmax [41]: 3 h | AUC [42]: 2.9 µM·h | IC90 [43]: 9 nM | IC90 [44]: 9 nM | half-life [45]: 11 h

Results, then the compound that gave them:

IC50 [2]: 12 nM | IC50 [1]: 4.6 nM | IC50 [3]: 11 nM
Structure (SMILES): CO[C@@H]1Cc2cc(C(F)(F)F)ccc2[C@H]1N1CCN(C2(C)CCN(C(=O)c3c(C)ncnc3C)CC2)C[C@@H]1C

IC50 [1]: > 1000 nM
Structure (SMILES): CCO[C@H]1Cc2cc(C(F)(F)F)ccc2[C@@H]1N1CCN(C2(C)CCN(C(=O)c3c(C)ncnc3C)CC2)C[C@@H]1C

IC50 [2]: 0.56 nM | IC50 [3]: 0.23 nM | half-life [29]: 28 h
Structure (SMILES): COC[C@@H](c1ccc(C(F)(F)F)cc1)N1CCN(C2(C)CCN(C(=O)c3c(C)ncnc3C)CC2)C[C@@H]1C [VICRIVIROC]
